pKi: −log10 of the molar value.
Tests used:
[1] = Cmax associated with acute adverse effect in mouse at 50 mg/kg, ip; assay type: ADME, organism-based; parameters: dose 50 mg/kg, route intraperitoneal; conditions: in vivo
In short: (§1)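 Mouse tolerability studies tested multiple doses, given orally or intraperitoneally. Plasma drug concentrations were measured, including at a 15 min time point. The minimum concentration associated with adverse clinical signs or death was taken as the adverse Cmax and was converted to an unbound value.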

[2] = Ratio of fCmax associated with acute adverse effect in mouse at 25 mg/kg, ip to IC50 for PAK1/2-mediated phosphorylation of MEK1 at serine 298 in human EBC1 cells
[3] = Fraction unbound in mouse plasma at 25 mg/kg, ip; assay type: ADME, organism-based
Mus musculus [4] = assay: fCmax associated with acute adverse effect in mouse at 25 mg/kg, ip; assay type: ADME, organism-based; conditions: in vivo
In short: (§2)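 Mouse tolerability studies at multiple doses, oral or intraperitoneal. Minimum unbound plasma concentration associated with adverse effects (total Cmax converted to unbound) compared with IC50 for inhibition of MEK1 S298 phosphorylation in cells.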

[5] = target: CDK7/Cyclin H/MNAT1 (Homo sapiens) (UniProt P51946+P50613+P51948); assay: Inhibition of recombinant human full length His-tagged CDK7/cyclin H/MNAT1 expressed in Baculovirus at 1 uM relative to control
[6] = target: Ribosomal protein S6 kinase alpha-2 (Homo sapiens) (UniProt Q15349); assay: Inhibition of recombinant human full length His-tagged RSK2 expressed in Baculovirus at 1 uM relative to control
[7] = target: cAMP-dependent protein kinase catalytic subunit alpha (Homo sapiens) (UniProt P17612); assay: Inhibition of recombinant human full length His-tagged PRKACA expressed in Escherichia coli at 1 uM relative to control
[8] = target: Serine/threonine-protein kinase 25 (Homo sapiens) (UniProt O00506); assay: Inhibition of recombinant human full length GST-tagged YSK1 expressed in Baculovirus at 1 uM relative to control
[9] = target: Adenosine receptor A1 (Homo sapiens) (UniProt P30542); assay: Inhibition of recombinant human adenosine A1 receptor expressed in CHO cells at 10 uM relative to control; assay type: cell-based
[10] = target: Serine/threonine-protein kinase Chk2 (Homo sapiens) (UniProt O96017); assay: Inhibition of recombinant human full length His-tagged CHK2 expressed in Baculovirus at 1 uM relative to control
[11] = target: Serine/threonine-protein kinase MARK1 (Homo sapiens) (UniProt Q9P0L2); assay: Inhibition of recombinant human full length GST-tagged MARK1 expressed in Baculovirus at 1 uM relative to control
Serine/threonine-protein kinase MARK1 (Homo sapiens), sequence (Q9P0L2 whole entry, looked up): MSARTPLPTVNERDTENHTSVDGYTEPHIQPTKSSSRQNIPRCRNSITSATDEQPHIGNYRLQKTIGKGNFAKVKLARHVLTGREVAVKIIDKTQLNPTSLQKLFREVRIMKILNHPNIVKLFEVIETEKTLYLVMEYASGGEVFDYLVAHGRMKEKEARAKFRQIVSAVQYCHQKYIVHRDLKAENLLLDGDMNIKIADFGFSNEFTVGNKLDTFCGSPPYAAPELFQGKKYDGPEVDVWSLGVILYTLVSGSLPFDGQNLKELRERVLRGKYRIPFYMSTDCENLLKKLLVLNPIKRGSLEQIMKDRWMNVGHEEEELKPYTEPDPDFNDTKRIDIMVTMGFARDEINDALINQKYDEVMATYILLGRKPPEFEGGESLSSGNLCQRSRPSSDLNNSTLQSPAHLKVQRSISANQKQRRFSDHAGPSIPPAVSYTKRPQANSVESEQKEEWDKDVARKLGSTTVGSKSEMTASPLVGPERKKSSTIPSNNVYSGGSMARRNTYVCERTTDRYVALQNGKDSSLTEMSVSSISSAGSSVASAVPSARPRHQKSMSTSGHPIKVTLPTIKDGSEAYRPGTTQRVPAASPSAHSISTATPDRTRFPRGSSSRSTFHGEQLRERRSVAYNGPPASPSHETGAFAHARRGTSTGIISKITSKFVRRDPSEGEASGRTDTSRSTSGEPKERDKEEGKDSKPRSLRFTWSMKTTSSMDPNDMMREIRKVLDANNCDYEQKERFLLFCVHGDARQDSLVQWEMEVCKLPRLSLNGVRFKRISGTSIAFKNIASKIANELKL

[12] = target: Ribosomal protein S6 kinase alpha-6 (Homo sapiens) (UniProt Q9UK32); assay: Inhibition of recombinant human full length GST-tagged RSK4 expressed in Baculovirus at 1 uM relative to control
[13] = target: Receptor-type tyrosine-protein kinase FLT3 (Homo sapiens) (UniProt P36888); assay: Inhibition of recombinant human full length His-tagged FLT3 expressed in Baculovirus at 1 uM relative to control
[14] = target: Phosphorylase b kinase gamma catalytic chain, skeletal muscle/heart isoform (Homo sapiens) (UniProt Q16816); assay: Inhibition of recombinant human full length GST-tagged PHKgamma 1 expressed in Baculovirus at 1 uM relative to control
Phosphorylase b kinase gamma catalytic chain, skeletal muscle/heart isoform (Homo sapiens), sequence (Q16816 whole entry, looked up, canonical isoform): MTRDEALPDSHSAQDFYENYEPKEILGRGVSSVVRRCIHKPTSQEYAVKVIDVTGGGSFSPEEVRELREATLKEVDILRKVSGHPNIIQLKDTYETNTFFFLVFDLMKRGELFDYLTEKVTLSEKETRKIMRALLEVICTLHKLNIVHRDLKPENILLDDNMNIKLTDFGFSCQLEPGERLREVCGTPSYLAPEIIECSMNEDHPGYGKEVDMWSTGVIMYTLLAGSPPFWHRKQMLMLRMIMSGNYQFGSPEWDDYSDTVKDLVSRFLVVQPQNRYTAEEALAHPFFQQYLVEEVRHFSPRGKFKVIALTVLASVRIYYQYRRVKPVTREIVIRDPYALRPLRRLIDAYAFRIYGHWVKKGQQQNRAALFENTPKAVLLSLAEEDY

[15] = target: Serine/threonine-protein kinase PAK 5 (Homo sapiens) (UniProt Q9P286); assay: Inhibition of recombinant human full length His-tagged PAK5 expressed in Baculovirus at 1 uM relative to control
[16] = target: Serine/threonine-protein kinase 24 (Homo sapiens) (UniProt Q9Y6E0); assay: Inhibition of recombinant human full length GST-tagged MST3 expressed in Baculovirus at 1 uM relative to control
[17] = target: Testis-specific serine/threonine-protein kinase 1 (Homo sapiens) (UniProt Q9BXA7); assay: Inhibition of recombinant human full length His-tagged TSSK1 expressed in Baculovirus at 1 uM relative to control
[18] = target: Adenosine receptor A2a (Homo sapiens) (UniProt P29274); assay: Inhibition of recombinant human adenosine A2A receptor expressed in HEK293 cells at 10 uM relative to control; assay type: cell-based
[19] = Fraction unbound in mouse plasma at 50 mg/kg, ip; assay type: ADME, organism-based
[20] = target: 5'-AMP-activated protein kinase catalytic subunit alpha-1 (Homo sapiens) (UniProt Q13131); assay: Inhibition of recombinant human PRKAA1 at 1 uM relative to control
[21] = target: Proto-oncogene tyrosine-protein kinase receptor Ret (Homo sapiens) (UniProt P07949); assay: Inhibition of recombinant human full length GST-tagged RET expressed in Baculovirus at 1 uM relative to control
[22] = target: Tyrosine-protein kinase Lyn (Homo sapiens) (UniProt P07948); assay: Inhibition of recombinant human full length His-tagged LynB expressed in Baculovirus at 1 uM relative to control
[23] = target: Serine/threonine-protein kinase Chk1 (Homo sapiens) (UniProt O14757); assay: Inhibition of recombinant human full length His-tagged CHK1 expressed in Baculovirus at 1 uM relative to control
Serine/threonine-protein kinase Chk1 (Homo sapiens), sequence (O14757 whole entry): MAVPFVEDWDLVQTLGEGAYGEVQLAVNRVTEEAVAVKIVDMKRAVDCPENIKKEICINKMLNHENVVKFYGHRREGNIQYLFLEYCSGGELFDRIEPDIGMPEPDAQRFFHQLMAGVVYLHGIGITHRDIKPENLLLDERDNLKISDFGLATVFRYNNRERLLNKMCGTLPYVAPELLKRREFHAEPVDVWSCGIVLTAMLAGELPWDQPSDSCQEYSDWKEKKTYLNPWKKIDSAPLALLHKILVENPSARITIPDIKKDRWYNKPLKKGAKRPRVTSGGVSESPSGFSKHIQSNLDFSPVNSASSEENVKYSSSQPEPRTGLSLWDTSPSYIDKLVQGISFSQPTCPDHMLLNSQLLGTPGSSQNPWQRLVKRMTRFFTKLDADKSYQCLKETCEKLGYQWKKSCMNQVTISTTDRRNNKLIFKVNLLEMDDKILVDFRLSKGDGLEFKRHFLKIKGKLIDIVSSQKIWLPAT

[24] = target: Serine/threonine-protein kinase PAK 4 (Homo sapiens) (UniProt O96013); conditions: 1 uM
[25] = target: Serine/threonine-protein kinase 4 (Homo sapiens) (UniProt Q13043); assay: Inhibition of recombinant human full length GST-tagged MST1 expressed in Baculovirus at 1 uM relative to control
[26] = target: Glycogen synthase kinase-3 beta (Homo sapiens) (UniProt P49841); assay: Inhibition of recombinant human full length His-tagged GSK3beta expressed in Baculovirus at 1 uM relative to control
[27] = target: Tyrosine-protein kinase ABL2 (Homo sapiens) (UniProt P42684); assay: Inhibition of recombinant human full length His-tagged ARG expressed in Baculovirus at 1 uM relative to control
[28] = Ratio of fCmax associated with acute adverse effect in mouse at 50 mg/kg, ip to IC50 for PAK1/2-mediated phosphorylation of MEK1 at serine 298 in human EBC1 cells
In short: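 Mouse tolerability study run at multiple doses, here by i.p. injection. Plasma drug levels were measured, and total concentration was converted to unbound. The minimum unbound Cmax associated with adverse effects (C_max,adverse,u) was divided by the cellular IC50 for inhibition of PAK1/2-mediated MEK1 S298 phosphorylation.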

[29] = target: Serine/threonine-protein kinase PAK 6 (Homo sapiens) (UniProt Q9NQU5); conditions: 1 uM
[30] = target: 5'-AMP-activated protein kinase catalytic subunit alpha-2 (Homo sapiens) (UniProt P54646); assay: Inhibition of recombinant human PRKAA2 at 1 uM relative to control
5'-AMP-activated protein kinase catalytic subunit alpha-2 (Homo sapiens), sequence (P54646 whole entry, looked up): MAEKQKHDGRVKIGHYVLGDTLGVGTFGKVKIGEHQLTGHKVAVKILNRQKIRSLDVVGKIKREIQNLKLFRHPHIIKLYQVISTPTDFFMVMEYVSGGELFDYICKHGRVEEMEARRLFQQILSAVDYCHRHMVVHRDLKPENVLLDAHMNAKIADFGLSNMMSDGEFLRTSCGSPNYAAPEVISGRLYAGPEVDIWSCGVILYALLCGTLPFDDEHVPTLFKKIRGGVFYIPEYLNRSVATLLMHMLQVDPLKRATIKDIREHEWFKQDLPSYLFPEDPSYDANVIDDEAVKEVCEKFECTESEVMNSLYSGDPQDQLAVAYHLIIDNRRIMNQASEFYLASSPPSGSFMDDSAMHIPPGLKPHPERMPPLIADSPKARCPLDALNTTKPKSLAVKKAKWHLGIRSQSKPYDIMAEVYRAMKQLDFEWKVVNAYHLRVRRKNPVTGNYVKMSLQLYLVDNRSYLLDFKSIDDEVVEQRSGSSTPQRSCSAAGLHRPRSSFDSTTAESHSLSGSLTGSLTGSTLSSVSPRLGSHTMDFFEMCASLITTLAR

[31] = target: Ribosomal protein S6 kinase alpha-3 (Homo sapiens) (UniProt P51812); assay: Inhibition of recombinant human full length GST-tagged RSK3 expressed in insect cells at 1 uM relative to control
Ribosomal protein S6 kinase alpha-3 (Homo sapiens), sequence (P51812 whole entry): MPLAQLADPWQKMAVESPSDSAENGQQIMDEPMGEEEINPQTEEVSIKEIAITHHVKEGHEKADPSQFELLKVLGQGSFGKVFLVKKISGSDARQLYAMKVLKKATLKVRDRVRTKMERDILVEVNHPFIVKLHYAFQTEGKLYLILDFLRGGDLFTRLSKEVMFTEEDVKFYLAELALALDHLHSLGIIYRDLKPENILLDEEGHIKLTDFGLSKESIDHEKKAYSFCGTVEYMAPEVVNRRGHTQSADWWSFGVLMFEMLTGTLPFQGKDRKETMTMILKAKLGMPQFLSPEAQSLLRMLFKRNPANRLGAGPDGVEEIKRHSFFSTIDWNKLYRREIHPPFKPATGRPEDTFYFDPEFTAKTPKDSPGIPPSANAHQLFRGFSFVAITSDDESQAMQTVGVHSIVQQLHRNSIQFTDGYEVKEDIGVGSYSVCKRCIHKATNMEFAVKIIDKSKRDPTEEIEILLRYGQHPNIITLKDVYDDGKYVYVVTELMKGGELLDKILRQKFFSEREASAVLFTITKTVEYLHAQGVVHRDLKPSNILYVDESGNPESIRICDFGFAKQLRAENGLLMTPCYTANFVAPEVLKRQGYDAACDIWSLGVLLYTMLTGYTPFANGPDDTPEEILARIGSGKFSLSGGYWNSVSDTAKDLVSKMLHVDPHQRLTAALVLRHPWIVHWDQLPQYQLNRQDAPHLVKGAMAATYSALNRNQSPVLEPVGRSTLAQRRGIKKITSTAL

[32] = target: MAP/microtubule affinity-regulating kinase 3 (Homo sapiens) (UniProt P27448); assay: Inhibition of recombinant human full length GST-tagged MARK3 expressed in Baculovirus at 1 uM relative to control
[33] = target: Tyrosine-protein kinase Mer (Homo sapiens) (UniProt Q12866); assay: Inhibition of recombinant human GST-tagged Mer expressed in Baculovirus at 1 uM relative to control
[34] = target: Proto-oncogene tyrosine-protein kinase Src (Homo sapiens) (UniProt P12931); assay: Inhibition of recombinant human full length His-tagged SRC expressed in Baculovirus at 1 uM relative to control
[35] = target: Protein kinase C theta type (Homo sapiens) (UniProt Q04759); assay: Inhibition of recombinant human full length His-tagged PKCtheta expressed in Baculovirus at 1 uM relative to control
Protein kinase C theta type (Homo sapiens), sequence (Q04759 whole entry, looked up): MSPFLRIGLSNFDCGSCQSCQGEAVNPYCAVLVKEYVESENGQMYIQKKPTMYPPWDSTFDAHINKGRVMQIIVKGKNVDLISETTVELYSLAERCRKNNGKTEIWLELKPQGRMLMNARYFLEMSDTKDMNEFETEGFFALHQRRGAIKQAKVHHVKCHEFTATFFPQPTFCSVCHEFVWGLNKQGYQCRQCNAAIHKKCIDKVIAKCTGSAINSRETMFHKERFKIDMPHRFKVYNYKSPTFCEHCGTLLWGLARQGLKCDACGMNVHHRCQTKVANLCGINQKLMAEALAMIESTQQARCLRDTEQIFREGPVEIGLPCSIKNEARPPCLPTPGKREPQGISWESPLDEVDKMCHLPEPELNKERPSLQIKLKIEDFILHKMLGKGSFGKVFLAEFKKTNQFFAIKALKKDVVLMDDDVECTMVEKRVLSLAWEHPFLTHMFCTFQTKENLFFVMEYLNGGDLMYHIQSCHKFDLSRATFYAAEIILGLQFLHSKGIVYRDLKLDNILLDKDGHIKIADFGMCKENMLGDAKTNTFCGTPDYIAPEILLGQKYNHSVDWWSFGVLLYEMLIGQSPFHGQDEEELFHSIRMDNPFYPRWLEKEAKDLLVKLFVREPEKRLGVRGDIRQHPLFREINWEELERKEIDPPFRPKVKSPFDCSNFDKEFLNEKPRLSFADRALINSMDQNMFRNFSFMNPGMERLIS

Mus musculus [36] = assay: fCmax associated with acute adverse effect in mouse at 50 mg/kg, ip; assay type: ADME, organism-based; conditions: in vivo; in short: as §2
[37] = target: Protein kinase C alpha type (Homo sapiens) (UniProt P17252); assay: Inhibition of recombinant human full length PKCalpha expressed in Baculovirus at 1 uM relative to control
[38] = target: Tyrosine-protein kinase Yes (Homo sapiens) (UniProt P07947); assay: Inhibition of recombinant human full length GST-tagged YES expressed in Baculovirus at 1 uM relative to control
[39] = target: High affinity nerve growth factor receptor (Homo sapiens) (UniProt P04629); assay: Inhibition of recombinant human His-tagged TRKA (441 to 796 residues) expressed in Baculovirus at 1 uM relative to control
High affinity nerve growth factor receptor (Homo sapiens), sequence (P04629 33-796 limits assumed): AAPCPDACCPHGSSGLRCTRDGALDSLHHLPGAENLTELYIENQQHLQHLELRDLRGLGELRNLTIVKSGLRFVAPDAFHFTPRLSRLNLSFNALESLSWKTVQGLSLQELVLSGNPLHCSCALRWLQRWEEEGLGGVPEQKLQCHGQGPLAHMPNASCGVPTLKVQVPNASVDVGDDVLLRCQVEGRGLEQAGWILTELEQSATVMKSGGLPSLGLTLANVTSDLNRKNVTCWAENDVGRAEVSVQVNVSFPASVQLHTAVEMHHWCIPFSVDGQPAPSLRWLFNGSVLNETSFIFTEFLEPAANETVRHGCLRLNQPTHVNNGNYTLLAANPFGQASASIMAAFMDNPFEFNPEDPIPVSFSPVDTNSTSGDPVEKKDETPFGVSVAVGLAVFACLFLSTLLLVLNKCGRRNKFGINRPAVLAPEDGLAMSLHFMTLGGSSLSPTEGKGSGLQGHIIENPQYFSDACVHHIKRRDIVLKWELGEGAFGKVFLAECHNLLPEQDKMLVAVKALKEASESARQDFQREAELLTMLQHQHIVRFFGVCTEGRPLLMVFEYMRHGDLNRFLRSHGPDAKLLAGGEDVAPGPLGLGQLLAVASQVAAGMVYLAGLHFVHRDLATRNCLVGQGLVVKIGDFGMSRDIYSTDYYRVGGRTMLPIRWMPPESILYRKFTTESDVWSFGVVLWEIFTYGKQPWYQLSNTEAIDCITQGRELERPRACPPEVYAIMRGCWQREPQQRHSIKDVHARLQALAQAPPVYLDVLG

[40] = target: Sodium-dependent serotonin transporter (Homo sapiens) (UniProt P31645); assay: Inhibition of recombinant human 5HT transporter expressed in CHO cells at 10 uM relative to control; assay type: cell-based
[41] = target: Serine/threonine-protein kinase 26 (Homo sapiens) (UniProt Q9P289); assay: Inhibition of recombinant human full length GST-tagged MST4 expressed in Baculovirus at 1 uM relative to control
[42] = Cmax in mouse at 50 mg/kg, ip; assay type: ADME, organism-based; parameters: dose 50 mg/kg, route intraperitoneal; conditions: in vivo
[43] = target: Serine/threonine-protein kinase PAK 1 (Homo sapiens, UniProt Q13153); assay: Inhibition of human recombinant N-terminal 6-His-tagged PAK1 kinase domain (249 to 545 residues) expressed in Escherichia coli BL21(DE3) assessed as phosphorylation of coumarin labeled FRET peptide substrate at Ser/Thr19 preincubated for 10 mins followed by ATP addition measured after 60 mins by Z'-LYTE assay
[44] = Ratio of fCmax associated with acute adverse effect in mouse at 25 to 50 mg/kg, po to IC50 for PAK1/2-mediated phosphorylation of MEK1 at serine 298 in human EBC1 cells
In short: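 Mouse tolerability studies at multiple doses, given p.o. or i.p. Total plasma concentrations were converted to unbound levels. The minimum unbound Cmax linked to adverse effects was set against the cellular IC50 for inhibition of MEK1 S298 phosphorylation.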

[45] = target: Serine/threonine-protein kinase PAK 2 (Homo sapiens, UniProt Q13177); assay: Inhibition of human recombinant PAK2 assessed as phosphorylation of coumarin labeled FRET peptide substrate at Ser/Thr19 preincubated for 10 mins followed by ATP addition measured after 60 mins by Z'-LYTE assay
Serine/threonine-protein kinase PAK 2, sequence (Q13177 whole entry): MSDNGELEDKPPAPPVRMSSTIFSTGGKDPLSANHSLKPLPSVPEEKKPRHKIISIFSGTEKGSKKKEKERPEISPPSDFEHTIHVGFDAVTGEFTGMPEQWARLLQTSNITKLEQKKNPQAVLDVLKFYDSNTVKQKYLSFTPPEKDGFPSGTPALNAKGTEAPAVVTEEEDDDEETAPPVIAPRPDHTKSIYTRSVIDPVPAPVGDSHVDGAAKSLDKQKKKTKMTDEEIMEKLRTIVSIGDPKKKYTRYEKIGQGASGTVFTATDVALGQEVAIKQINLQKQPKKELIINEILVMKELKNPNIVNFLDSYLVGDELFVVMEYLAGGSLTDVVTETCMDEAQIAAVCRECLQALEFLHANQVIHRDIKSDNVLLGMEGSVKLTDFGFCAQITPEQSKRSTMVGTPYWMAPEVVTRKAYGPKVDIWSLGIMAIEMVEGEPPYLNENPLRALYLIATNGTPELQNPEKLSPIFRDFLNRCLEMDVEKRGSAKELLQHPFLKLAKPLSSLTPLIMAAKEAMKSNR

[46] = target: Serine/threonine-protein kinase PAK 1/PAK 2 (Homo sapiens, UniProt Q13177+Q13153); assay: Inhibition of PAK1/2 in human EBC1 cells assessed as phosphorylation of MEK1 at serine 298 after 2 hrs by HTRF assay; assay type: cell-based
[47] = Cmax associated with acute adverse effect in mouse at 25 to 50 mg/kg, po; assay type: ADME, organism-based; conditions: in vivo; in short: as §1
[48] = Fraction unbound in mouse plasma at 25 to 50 mg/kg, po; assay type: ADME, organism-based
Mus musculus [49] = assay: fCmax associated with acute adverse effect in mouse at 25 to 50 mg/kg, po; assay type: ADME, organism-based; conditions: in vivo; in short: as §2

N[C@H]1CC[C@H](CNc2nccc(Nc3cc(C(F)(F)F)ccn3)n2)CC1
Cmax [1]: 26 µM
Ratio [2]: 1
fraction unbound [3]: 0.063
fCmax (Mus musculus [4]): 1.6 µM

Cc1nc(Nc2n[nH]c3c2CN(C(=O)N[C@H](CN(C)C)c2ccccc2)C3(C)C)c2sccc2n1 [PF-03758309]
inhibition [5]: > 75%
Cmax [1]: 10 µM
inhibition [6]: > 75%
inhibition [7]: > 75%
inhibition [8]: > 75%
inhibition [9]: > 75%
inhibition [10]: > 75%
inhibition [11]: > 75%
inhibition [12]: > 75%
inhibition [13]: > 75%
inhibition [14]: > 75%
inhibition [15]: > 75%
inhibition [16]: > 75%
inhibition [17]: > 75%
inhibition [18]: > 75%
fraction unbound [19]: 0.163
inhibition [20]: > 75%
inhibition [21]: > 75%
inhibition [22]: > 75%
inhibition [23]: > 75%
inhibition [24]: > 75%
inhibition [25]: > 75%
inhibition [26]: > 75%
inhibition [27]: > 75%
Ratio [28]: 1
inhibition [29]: > 75%
inhibition [30]: > 75%
inhibition [31]: > 75%
inhibition [32]: > 75%
inhibition [33]: > 75%
inhibition [34]: > 75%
inhibition [35]: > 75%
fCmax (Mus musculus [36]): 1.6 µM
inhibition [37]: > 75%
inhibition [38]: > 75%
inhibition [39]: > 75%
inhibition [40]: > 75%
inhibition [41]: > 75%
Cmax [42]: 10 µM

CNc1ncc2cc(-c3ccc(-n4cncc(C)c4=O)cc3Cl)c(=O)n(CCOC)c2n1
pKi [43]: 7.66
Ratio [44]: 1
pKi [45]: 7.41
IC50 [46]: 800 nM
Cmax [47]: 14 µM
fraction unbound [48]: 0.059
fCmax (Mus musculus [49]): 0.85 µM

Reference: ChEMBL document CHEMBL3817726, “Chemically Diverse Group I p21-Activated Kinase (PAK) Inhibitors Impart Acute Cardiovascular Toxicity with a Narrow Therapeutic Window” (J Med Chem, 2016)
